Results published in ChEMBL document CHEMBL2086305 (Eur J Med Chem, 2012).
Each block holds one compound with its values, some of them ahead of it. The source made the active and inactive calls. The calls are words filed in the database; no cut-off is given here.

Legend:
[1] = Antiplatelet activity against rabbit platelets assessed as inhibition of thrombin-induced platelet aggregation; format: functional, cell-based; conditions: Oryctolagus cuniculus
[2] = (§1) Antiplatelet activity against rabbit platelets assessed as inhibition of ADP-induced platelet aggregation; format: functional, cell-based; conditions: Oryctolagus cuniculus
Rattus norvegicus [3] = assay: Toxicity in Sprague-Dawley rat assessed as adverse effect at 20 mg/kg, administered via gastric tube; format: organism-based; design: dose 20 mg/kg; conditions: in vivo, po
Rattus norvegicus [4] = assay: Drug metabolism in Sprague-Dawley rat plasma assessed as HTMP level at 20 mg/kg, administered via gastric tube after 0.167 hrs; format: ADME, organism-based; design: dose 20 mg/kg; conditions: in vivo, po
Procedure, shortened: (§2)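 Female Sprague-Dawley rats received 20 mg/kg. Whole blood was collected at 0.167–6 h and mixed with 4% formic acid. Samples were precipitated with acetonitrile and stored at −70 °C.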

Rattus norvegicus [5] = assay: Drug metabolism in Sprague-Dawley rat plasma assessed as dabigatran level at 20 mg/kg, administered via gastric tube after 0.167 hrs; format: ADME, organism-based; design: dose 20 mg/kg; conditions: in vivo, po; procedure, shortened: as §2
Rattus norvegicus [6] = assay: Drug metabolism in Sprague-Dawley rat plasma assessed as HTMP level at 20 mg/kg, administered via gastric tube after 0.25 hrs; format: ADME, organism-based; design: dose 20 mg/kg; conditions: in vivo, po; procedure, shortened: as §2
Rattus norvegicus [7] = assay: Drug metabolism in Sprague-Dawley rat plasma assessed as dabigatran level at 20 mg/kg, administered via gastric tube after 0.25 hrs; format: ADME, organism-based; design: dose 20 mg/kg; conditions: in vivo, po; procedure, shortened: as §2
Rattus norvegicus [8] = assay: Drug metabolism in Sprague-Dawley rat plasma assessed as HTMP level at 20 mg/kg, administered via gastric tube after 0.5 hrs; format: ADME, organism-based; design: dose 20 mg/kg; conditions: in vivo, po; procedure, shortened: as §2
Rattus norvegicus [9] = assay: Drug metabolism in Sprague-Dawley rat plasma assessed as dabigatran level at 20 mg/kg, administered via gastric tube after 0.5 hrs; format: ADME, organism-based; design: dose 20 mg/kg; conditions: in vivo, po; procedure, shortened: as §2
Rattus norvegicus [10] = assay: Drug metabolism in Sprague-Dawley rat plasma assessed as HTMP level at 20 mg/kg, administered via gastric tube after 1 hr; format: ADME, organism-based; design: dose 20 mg/kg; conditions: in vivo, po; procedure, shortened: as §2
Rattus norvegicus [11] = assay: Drug metabolism in Sprague-Dawley rat plasma assessed as dabigatran level at 20 mg/kg, administered via gastric tube after 1 hr; format: ADME, organism-based; design: dose 20 mg/kg; conditions: in vivo, po; procedure, shortened: as §2
Rattus norvegicus [12] = assay: Drug metabolism in Sprague-Dawley rat plasma assessed as HTMP level at 20 mg/kg, administered via gastric tube after 1.5 hrs; format: ADME, organism-based; design: dose 20 mg/kg; conditions: in vivo, po; procedure, shortened: as §2
Rattus norvegicus [13] = assay: Drug metabolism in Sprague-Dawley rat plasma assessed as dabigatran level at 20 mg/kg, administered via gastric tube after 1.5 hrs; format: ADME, organism-based; design: dose 20 mg/kg; conditions: in vivo, po; procedure, shortened: as §2
Rattus norvegicus [14] = assay: Drug metabolism in Sprague-Dawley rat plasma assessed as HTMP level at 20 mg/kg, administered via gastric tube after 2 hrs; format: ADME, organism-based; design: dose 20 mg/kg; conditions: in vivo, po; procedure, shortened: as §2
Rattus norvegicus [15] = assay: Drug metabolism in Sprague-Dawley rat plasma assessed as dabigatran level at 20 mg/kg, administered via gastric tube after 2 hrs; format: ADME, organism-based; design: dose 20 mg/kg; conditions: in vivo, po; procedure, shortened: as §2
Rattus norvegicus [16] = assay: Drug metabolism in Sprague-Dawley rat plasma assessed as HTMP level at 20 mg/kg, administered via gastric tube after 4 hrs; format: ADME, organism-based; design: dose 20 mg/kg; conditions: in vivo, po; procedure, shortened: as §2
Rattus norvegicus [17] = assay: Drug metabolism in Sprague-Dawley rat plasma assessed as dabigatran level at 20 mg/kg, administered via gastric tube after 4 hrs; format: ADME, organism-based; design: dose 20 mg/kg; conditions: in vivo, po; procedure, shortened: as §2
Rattus norvegicus [18] = assay: Drug metabolism in Sprague-Dawley rat plasma assessed as HTMP level at 20 mg/kg, administered via gastric tube after 6 hrs; format: ADME, organism-based; design: dose 20 mg/kg; conditions: in vivo, po; procedure, shortened: as §2
Rattus norvegicus [19] = assay: Drug metabolism in Sprague-Dawley rat plasma assessed as dabigatran level at 20 mg/kg, administered via gastric tube after 6 hrs; format: ADME, organism-based; design: dose 20 mg/kg; conditions: in vivo, po; procedure, shortened: as §2
Rattus norvegicus [20] = assay: Antithrombotic activity in Sprague-Dawley rat venous thrombosis model assessed as thrombus dry weight administered via gastric tube qd for 3 days after 2 hrs of last post dose
Platelet = assay: as §1; format: functional, cell-based; conditions: Oryctolagus cuniculus

SMILES: COC(=O)/N=C(/N)c1ccc(NCc2nc3cc(C(=O)N(CCC(=O)OCc4nc(C)c(C)nc4C)c4ccccn4)ccc3n2C)cc1
IC50 [1]: 0.287 µM

SMILES: Cc1nc(C)c(COC(=O)CCN(C(=O)c2ccc3c(c2)nc(CNc2ccc(/C(N)=N\C(=O)OC(C)C)cc2)n3C)c2ccccn2)nc1C
IC50 [1]: 0.295 µM

SMILES: Cc1nc(C)c(CO)nc1C
IC50 [1]: 8410 µM | IC50 [2]: 1670 µM | ED50 (Rattus norvegicus [20]): 42.6 mg/kg

SMILES: CCCCCCOC(=O)NC(=N)c1ccc(NCc2nc3cc(C(=O)N(CCC(=O)OCC)c4ccccn4)ccc3n2C)cc1 [DABIGATRAN ETEXILATE]
IC50 [1]: 0.326 µM | inhibition (Platelet): inactive | ED50 (Rattus norvegicus [20]): 4.4 mg/kg

SMILES: Cc1nc(C)c(COC(=O)CCN(C(=O)c2ccc3c(c2)nc(CNc2ccc(/C(N)=N\C(=O)OCc4ccccc4)cc2)n3C)c2ccccn2)nc1C
IC50 [1]: 0.292 µM

Now those with a lower IC50 [1], led by results:

IC50 [1]: 0.218 µM
SMILES: CCOC(=O)/N=C(/N)c1ccc(NCc2nc3cc(C(=O)N(CCC(=O)OCc4nc(C)c(C)nc4C)c4ccccn4)ccc3n2C)cc1

IC50 [1]: 0.0728 µM
SMILES: CCCCCOC(=O)/N=C(/N)c1ccc(NCc2nc3cc(C(=O)N(CCC(=O)OCc4nc(C)c(C)nc4C)c4ccccn4)ccc3n2C)cc1

IC50 [1]: 0.0381 µM | IC50 [2]: 4030 µM | Drug metabolism (Rattus norvegicus [4]): 423 ng/mL | Drug metabolism (Rattus norvegicus [5]): 109 ng/mL | Drug metabolism (Rattus norvegicus [6]): 955 ng/mL | Drug metabolism (Rattus norvegicus [7]): 245 ng/mL | Drug metabolism (Rattus norvegicus [8]): 1075 ng/mL | Drug metabolism (Rattus norvegicus [9]): 252 ng/mL | Drug metabolism (Rattus norvegicus [10]): 938 ng/mL | Drug metabolism (Rattus norvegicus [11]): 264 ng/mL | Drug metabolism (Rattus norvegicus [12]): 495 ng/mL | Drug metabolism (Rattus norvegicus [13]): 164 ng/mL | Drug metabolism (Rattus norvegicus [14]): 430 ng/mL | Drug metabolism (Rattus norvegicus [15]): 152 ng/mL | Drug metabolism (Rattus norvegicus [16]): 188 ng/mL | Drug metabolism (Rattus norvegicus [17]): 67.3 ng/mL | Drug metabolism (Rattus norvegicus [18]): 93.3 ng/mL | Drug metabolism (Rattus norvegicus [19]): 18.2 ng/mL
SMILES: CCCCCCOC(=O)/N=C(/N)c1ccc(NCc2nc3cc(C(=O)N(CCC(=O)OCc4nc(C)c(C)nc4C)c4ccccn4)ccc3n2C)cc1
Activity (Rattus norvegicus [3]): Non-toxic | ED50 (Rattus norvegicus [20]): 2.1 mg/kg

IC50 [1]: 0.00313 µM
SMILES: Cc1nc(C)c(COC(=O)CCN(C(=O)c2ccc3c(c2)nc(CNc2ccc(/C(N)=N\C(=O)OC(C)(C)C)cc2)n3C)c2ccccn2)nc1C
ED50 (Rattus norvegicus [20]): 1.8 mg/kg
